Data published in ChEMBL document CHEMBL1143174, “Pharmacomodulation on the 3-acetylursolic acid skeleton: Design, synthesis, and biological evaluation of novel N-{3-[4-(3-aminopropyl)piperazinyl]propyl}-3-O-acetylursolamide derivatives as antimalarial agents” (Bioorg Med Chem, 2008).

Tests used:
[1] = target: T1, Histidine-rich protein PFHRP-II (Plasmodium falciparum, UniProt P05227); test: Inhibition of beta-hematin formation; assay type: functional
T1 sequence (P05227 whole entry): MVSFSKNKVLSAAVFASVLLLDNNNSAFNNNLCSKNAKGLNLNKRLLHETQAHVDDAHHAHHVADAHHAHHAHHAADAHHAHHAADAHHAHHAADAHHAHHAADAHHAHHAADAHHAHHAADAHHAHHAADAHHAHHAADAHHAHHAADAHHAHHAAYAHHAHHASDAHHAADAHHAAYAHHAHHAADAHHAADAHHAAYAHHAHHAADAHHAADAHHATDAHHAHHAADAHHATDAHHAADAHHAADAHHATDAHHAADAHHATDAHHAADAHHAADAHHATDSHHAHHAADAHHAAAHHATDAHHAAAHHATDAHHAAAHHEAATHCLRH

[2] = target: T2, Histidine-rich protein PFHRP-II (Plasmodium falciparum) (UniProt P05227); test: Relative chloroquine IC50 for beta-hematin formation; assay type: functional
T2 sequence (whole entry): T1 sequence (P05227 whole entry)

Plasmodium falciparum [3] = test: Antimalarial activity against chloroquine-resistant Plasmodium falciparum FcB1 after 24 hrs; assay type: functional, organism-based; conditions: FcB1, 24 h
How it was run: (§1)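 Asynchronous P. falciparum cultures in human erythrocytes (1% parasitemia, 1% final hematocrit) exposed to serially diluted compounds (DMSO stock, final DMSO ≤0.1%) for 24 h at 37 °C, then 0.5 µCi [3H]hypoxanthine per well added for a further 24 h. Growth inhibition from incorporated radioactivity versus drug-free control on the same plate; IC50 from concentration-response curve, means ± standard deviations of several independent experiments.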

[4] = target: T2, Histidine-rich protein PFHRP-II (Plasmodium falciparum); test: Inhibition of beta-hematin formation at 5 mM; assay type: functional
[5] = target: T2, Histidine-rich protein PFHRP-II (Plasmodium falciparum); test: Inhibition of beta-hematin formation at 10 mM; assay type: functional
[6] = target: T2, Histidine-rich protein PFHRP-II (Plasmodium falciparum); test: Inhibition of beta-hematin formation at 5.7 mM; assay type: functional
[7] = Selectivity index, IC50 for MRC5 cells to IC50 for chloroquine-resistant Plasmodium falciparum FcB1; assay type: functional
How it was run: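 Ratio of IC50 on MRC-5 human diploid embryonic lung cells to IC50 on FcB1 parasites, the latter from the 24 h drug plus 24 h [3H]hypoxanthine incorporation assay.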

MRC5 = test: Cytotoxicity against human MRC5 cells; assay type: cell-based
[8] = Resistance index, IC50 for chloroquine-resistant Plasmodium falciparum FcB1 to chloroquine-sensitive Plasmodium falciparum Thai; assay type: functional
How it was run: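 Ratio of IC50 values between the sensitive Thai and resistant FcB1 strains, each from the [3H]hypoxanthine incorporation assay (24 h drug exposure then 24 h label, asynchronous cultures, 1% parasitemia, 1% hematocrit).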

Plasmodium falciparum [9] = test: Antimalarial activity against chloroquine-sensitive Plasmodium falciparum Thai after 24 hrs; assay type: functional, organism-based; how it was run: as §1
[10] = target: T2, Histidine-rich protein PFHRP-II (Plasmodium falciparum); test: Inhibition of beta-hematin formation at 11.4 mM; assay type: functional
[11] = target: T2, Histidine-rich protein PFHRP-II (Plasmodium falciparum); test: Inhibition of beta-hematin formation at 4.2 mM; assay type: functional
[12] = target: T2, Histidine-rich protein PFHRP-II (Plasmodium falciparum); test: Inhibition of beta-hematin formation at 8.4; assay type: functional; conditions: concentration not given here
[13] = target: T2, Histidine-rich protein PFHRP-II (Plasmodium falciparum); test: Inhibition of beta-hematin formation at 1 to 20 mM; assay type: functional

SMILES | IC50 (Plasmodium falciparum [3]) | Selectivity index [7] | IC50 (MRC5) | Ratio [8] | IC50 (Plasmodium falciparum [9]) | also measured
C[C@H]1[C@H](C)CC[C@]2(C(=O)O)CC[C@]3(C)C(=CC[C@@H]4[C@@]5(C)CC[C@H](O)C(C)(C)[C@@H]5CC[C@]43C)[C@H]12 [URSOLIC ACID] | 52.9 µM |  |  |  |  | IC50 [1]: > 20000 µM; Ratio IC50 [2]: > 3.4; inhibition [4]: 17.9%
CCN(CC)CCCC(C)Nc1ccnc2cc(Cl)ccc12 (stereo unspecified) |  |  |  |  |  | inhibition [5]: 97.4%; inhibition [4]: 36.9%
CC(=O)O[C@H]1CC[C@]2(C)[C@H]3CC=C4[C@@H]5[C@@H](C)[C@H](C)CC[C@]5(C(=O)NCCCN5CCN(CCCN(Cc6ccc(F)cc6)Cc6ccc(F)cc6)CC5)CC[C@@]4(C)[C@]3(C)CC[C@H]2C1(C)C | 20.3 µM |  |  |  |  | 
CC(=O)O[C@H]1CC[C@]2(C)[C@H]3CC=C4[C@@H]5[C@@H](C)[C@H](C)CC[C@]5(C(=O)NCCCN5CCN(CCCN(Cc6ccc([N+](=O)[O-])cc6)Cc6ccc([N+](=O)[O-])cc6)CC5)CC[C@@]4(C)[C@]3(C)CC[C@H]2C1(C)C | 3.57 µM | 5.1 | 18.3 µM | 1.17 | 3.05 µM | inhibition [6]: 3.6%; IC50 [1]: > 20000 µM; Ratio IC50 [2]: > 3.4; inhibition [10]: 18.6%
CC(=O)O[C@H]1CC[C@]2(C)[C@H]3CC=C4[C@@H]5[C@@H](C)[C@H](C)CC[C@]5(C(=O)NCCCN5CCN(CCCN(CCCc6ccccc6)CCCc6ccccc6)CC5)CC[C@@]4(C)[C@]3(C)CC[C@H]2C1(C)C | 8.06 µM |  |  |  |  | 
CCCCN(CCCC)CCCN1CCN(CCCNC(=O)[C@]23CC[C@@H](C)[C@H](C)[C@H]2C2=CC[C@@H]4[C@@]5(C)CC[C@H](OC(C)=O)C(C)(C)[C@@H]5CC[C@@]4(C)[C@]2(C)CC3)CC1 | 1 µM |  |  |  |  | 
COc1ccc(CN(CCCN2CCN(CCCNC(=O)[C@]34CC[C@@H](C)[C@H](C)[C@H]3C3=CC[C@@H]5[C@@]6(C)CC[C@H](OC(C)=O)C(C)(C)[C@@H]6CC[C@@]5(C)[C@]3(C)CC4)CC2)Cc2ccc(OC)cc2)cc1 | 6.5 µM |  |  |  |  | 
CC(=O)O[C@H]1CC[C@]2(C)[C@H]3CC=C4[C@@H]5[C@@H](C)[C@H](C)CC[C@]5(C(=O)NCCCN5CCN(CCCN(CC6CC6)CC6CC6)CC5)CC[C@@]4(C)[C@]3(C)CC[C@H]2C1(C)C | 0.49 µM | 5.1 | 2.53 µM | 0.51 | 0.95 µM | 
CC(=O)O[C@H]1CC[C@]2(C)[C@H]3CC=C4[C@@H]5[C@@H](C)[C@H](C)CC[C@]5(C(=O)NCCCN5CCN(CCCNCc6ccc(O)cc6)CC5)CC[C@@]4(C)[C@]3(C)CC[C@H]2C1(C)C | 0.08 µM | 27 | 2.1 µM | 0.43 | 0.18 µM | 
CC(=O)O[C@H]1CC[C@]2(C)[C@H]3CC=C4[C@@H]5[C@@H](C)[C@H](C)CC[C@]5(C(=O)NCCCN5CCN(CCCN(Cc6ccc(Br)cc6)Cc6ccc(Br)cc6)CC5)CC[C@@]4(C)[C@]3(C)CC[C@H]2C1(C)C | > 100 µM |  |  |  |  | 
CC(=O)O[C@H]1CC[C@]2(C)[C@H]3CC=C4[C@@H]5[C@@H](C)[C@H](C)CC[C@]5(C(=O)NCCCN5CCN(CCCN(Cc6ccc(Cl)cc6)Cc6ccc(Cl)cc6)CC5)CC[C@@]4(C)[C@]3(C)CC[C@H]2C1(C)C | 46 µM |  |  |  |  | 
CC(=O)O[C@H]1CC[C@]2(C)[C@H]3CC=C4[C@@H]5[C@@H](C)[C@H](C)CC[C@]5(C(=O)NCCCN5CCN(CCCN(CC6CCCCC6)CC6CCCCC6)CC5)CC[C@@]4(C)[C@]3(C)CC[C@H]2C1(C)C | > 100 µM |  |  |  |  | 
CC(=O)O[C@H]1CC[C@]2(C)[C@H]3CC=C4[C@@H]5[C@@H](C)[C@H](C)CC[C@]5(C(=O)NCCCN5CCN(CCCNCc6ccc([N+](=O)[O-])cc6)CC5)CC[C@@]4(C)[C@]3(C)CC[C@H]2C1(C)C | 1.04 µM | 5.2 | 5.39 µM | 1.06 | 0.98 µM | 
C[C@H]1[C@H](C)CC[C@]2(C(=O)NCCCN3CCN(CCCN)CC3)CC[C@]3(C)C(=CC[C@@H]4[C@@]5(C)CC[C@H](O)C(C)(C)[C@@H]5CC[C@]43C)[C@H]12 | 0.32 µM |  |  |  |  | 
CCCN(CCC)CCCN1CCN(CCCNC(=O)[C@]23CC[C@@H](C)[C@H](C)[C@H]2C2=CC[C@@H]4[C@@]5(C)CC[C@H](OC(C)=O)C(C)(C)[C@@H]5CC[C@@]4(C)[C@]2(C)CC3)CC1 | 0.8 µM | 2.5 | 1.96 µM | 0.79 | 1 µM | 
CCCCCCCN(CCCCCCC)CCCN1CCN(CCCNC(=O)[C@]23CC[C@@H](C)[C@H](C)[C@H]2C2=CC[C@@H]4[C@@]5(C)CC[C@H](OC(C)=O)C(C)(C)[C@@H]5CC[C@@]4(C)[C@]2(C)CC3)CC1 | 41.8 µM |  |  |  |  | 
CC(=O)O[C@H]1CC[C@]2(C)[C@H]3CC=C4[C@@H]5[C@@H](C)[C@H](C)CC[C@]5(C(=O)NCCCN5CCN(CCCN(Cc6ccccc6)Cc6ccccc6)CC5)CC[C@@]4(C)[C@]3(C)CC[C@H]2C1(C)C | 21.1 µM |  |  |  |  | 
CC(=O)O[C@H]1CC[C@]2(C)[C@H]3CC=C4[C@@H]5[C@@H](C)[C@H](C)CC[C@]5(C(=O)NCCCN5CCN(CCCN(Cc6ccc(O)cc6)Cc6ccc(O)cc6)CC5)CC[C@@]4(C)[C@]3(C)CC[C@H]2C1(C)C | 0.16 µM | 9.7 | 1.57 µM | 0.46 | 0.35 µM | IC50 [1]: 5250 µM; inhibition [11]: 39.6%; inhibition [12]: 82.2%; Ratio IC50 [2]: 0.89
CC(=O)O[C@H]1CC[C@]2(C)[C@H]3CC=C4[C@@H]5[C@@H](C)[C@H](C)CC[C@]5(C(=O)O)CC[C@@]4(C)[C@]3(C)CC[C@H]2C1(C)C [O-ACETYLURSOLIC ACID] | 24.9 µM |  |  |  |  | inhibition [13]: 0%
CC(=O)O[C@H]1CC[C@]2(C)[C@H]3CC=C4[C@@H]5[C@@H](C)[C@H](C)CC[C@]5(C(=O)NCCCN5CCN(CCCN)CC5)CC[C@@]4(C)[C@]3(C)CC[C@H]2C1(C)C | 0.17 µM | 9.6 | 1.61 µM | 0.37 | 0.46 µM | IC50 [1]: > 20000 µM; Ratio IC50 [2]: > 3.4; inhibition [5]: 24.6%; inhibition [4]: 12.9%
CC(=O)O[C@H]1CC[C@]2(C)[C@H]3CC=C4[C@@H]5[C@@H](C)[C@H](C)CC[C@]5(C(=O)NCCCN5CCN(CCCN(CC(C)C)CC(C)C)CC5)CC[C@@]4(C)[C@]3(C)CC[C@H]2C1(C)C | 18.8 µM |  |  |  |  | 
